Our source for the Activity and IC50 values is ChEMBL document CHEMBL1146457, “Tetrahydrofuran lignans from Nectandra megapotamica with trypanocidal activity” (J Nat Prod, 2004).

Assay [1] has as its system Trypanosoma cruzi. Put plainly: Trypanocidal activity against Trypanosoma cruzi Y trypomastigotes infected in mouse macrophage at 32 uM. Format: functional. A digest of the protocol: (§1)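 Trypomastigotes were harvested from mouse macrophage cultures, about 2 × 10^6 parasites/mL, in RPMI 1640 in 96-well plates. Compounds were dissolved in DMSO and diluted in blood to final 2.0, 8.0 and 32.0 µM, with 1% DMSO. Plates were incubated at 4 °C, and percent lysis was read by MTT colorimetry, in triplicate. Negative control: infected blood plus DMSO.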

Assay [2] has as its system Trypanosoma cruzi. Put plainly: Trypanocidal activity against Trypanosoma cruzi Y trypomastigotes infected in mouse macrophage at 2 uM. Format: functional. In outline:
as §1

Assay [3] relates to Trypanosoma cruzi. The assay is described as follows: Trypanocidal activity against Trypanosoma cruzi Y trypomastigotes infected in mouse macrophage at 8 uM. Format: functional. A digest of the protocol:
as §1

In assay [4] the test system is Trypanosoma cruzi. The assay is described as follows: Antitrypanosomal activity against Trypanosoma cruzi Y trypomastigotes infected in mouse macrophage. Format: functional, organism-based. In outline: as §1
Assay [5] concerns Trypanosoma cruzi. Put plainly: Trypanocidal activity against Trypanosoma cruzi Y trypomastigotes infected in mouse macrophage at 250 ug/ml. Type of assay: functional, organism-based. A digest of the protocol:
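Positive-control wells had gentian violet at 250 µg/mL against trypomastigotes from mouse macrophage cultures, about 2 × 10^6 parasites/mL, in RPMI 1640 in blood. Incubation was at 4 °C, and percent lysis was measured by MTT colorimetric method, in triplicate.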

Regarding `COc1cc([C@H]2O[C@@H](c3ccc(OC)c(OC)c3)[C@@H](C)[C@@H]2C)ccc1O` [ARISTOLIGNIN], the Activity in the assay on Trypanosoma cruzi [1] is given as 47.6%; with Trypanosoma cruzi [2], 34.2%; in the assay on Trypanosoma cruzi [3], 46.8%. Further, in the assay on Trypanosoma cruzi [4], half-maximal inhibition (IC50) required 34.8 µM.
For `COc1ccc([C@@H]2O[C@H](c3ccc4c(c3)OCO4)[C@@H](C)[C@@H]2C)cc1OC` [CALOPIPTIN], in that order: 60.3%, 21.4%, 49.2% and 12.6 µM.
The like results for `COc1ccc([C@H]2O[C@@H](c3ccc(OC)c(OC)c3)[C@H](C)[C@@H]2C)cc1OC` [GALGRAVIN] were, in that order, 59.9%, 44%, 56.3% and 4.4 µM.
For `COc1ccc([C@H]2O[C@H](c3ccc(OC)c(OC)c3)[C@@H](C)[C@H]2C)cc1OC` [GANSCHISANDRINE], in that order: 55.6%, 36.5%, 49.2% and 12.2 µM.
Take `CN(C)c1ccc(C(=C2C=CC(=[N+](C)C)C=C2)c2ccc(N(C)C)cc2)cc1` [GENTIAN VIOLET]: it took 76 µM to reach half-maximal inhibition in the assay with Trypanosoma cruzi [5] (IC50).
Consider `COc1ccc([C@@H]2O[C@H](c3ccc4c(c3)OCO4)[C@@H](C)[C@H]2C)cc1OC` [MACHILIN G], for which the values for the Activity in the assay on Trypanosoma cruzi [1], with Trypanosoma cruzi [2] and in the assay with Trypanosoma cruzi [3] were 94%, 54.8% and 53.6%, respectively. The IC50 – broadly, the midpoint of a concentration-inhibition curve – with Trypanosoma cruzi [4] came to 2.2 µM.
The like results for `COc1cc([C@H]2O[C@@H](c3ccc(OC)c(OC)c3)[C@H](C)[C@@H]2C)ccc1O` [NECTANDRIN A] were, in that order, 18%, 10.2%, 13.5% and 17400 µM.
The like results for `COc1cc([C@H]2O[C@@H](c3ccc(O)c(OC)c3)[C@H](C)[C@@H]2C)ccc1O` [NECTANDRIN B] were, in that order, 48%, 23%, 25% and 47.3 µM.
